From ChEMBL document CHEMBL4689842, “EUbOPEN Chemogenomics Library wave 1” (2021)

Tests used:
U2OS = test: Multiplex assay against U2OS; format: toxicity, cell-based; settings: human
In short: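 With compound added, live cells were imaged on a CQ1 microscope at 37°C and 5% CO2; staining with Hoechst33342, BioTracker Green Microtubule Cytoskeleton Dye, MitoTracker Red and Annexin V Alexa Fluor 680 had been done at seeding. The CellPathfinder machine-learning gating scheme split cells into Hoechst high-intensity objects or normal cells, normal cells into healthy, pyknosed or fragmented nuclei, and pyknosed cells into mitotic or apoptotic. The tubulin, mitochondrial-mass and membrane-permeability phenotypes are per cents of healthy-nucleus cells.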

Fibroblast = test: Incucyte cell viability with human fibroblast; format: toxicity, cell-based; settings: 10 µM, compound concentration 10 uM; further: filed as whole numbers so only -1 and 0 and 1 occur
[1] = 12 h, 1 µM, compound concentration 1 uM, replicate 1
[2] = 12 h, 1 µM, compound concentration 1 uM, replicate 2
[3] = 12 h, 10 µM, compound concentration 10 uM, replicate 1
[4] = 12 h, 10 µM, compound concentration 10 uM, replicate 2
[5] = 24 h, 1 µM, compound concentration 1 uM, replicate 1
[6] = 24 h, 1 µM, compound concentration 1 uM, replicate 2
[7] = 24 h, 10 µM, compound concentration 10 uM, replicate 1
[8] = 24 h, 10 µM, compound concentration 10 uM, replicate 2

Cc1cn(-c2cc(NC(=O)c3ccc4c(c3)CN(c3cncnc3)C[C@@H]4C)cc(C(F)(F)F)c2)cn1
Population Apoptotic (%) (U2OS; [1]): 56% | Population Healthy Nuclei (%) (U2OS; [1]): 81% | Population Hoechst High Intensity Objects (%) (U2OS; [1]): 7% | Population Membrane Permeable-Phenotype (%) (U2OS; [1]): 6% | Population Mitochondria Different-Phenotype (%) (U2OS; [1]): 23% | Population Mitotic Cells (%) (U2OS; [1]): 43% | Population Normal (%) (U2OS; [1]): 92% | Population Pyknosed Nuclei (%) (U2OS; [1]): 11% | Population Tubulin-Different-Phenotype (%) (U2OS; [1]): 33% | Total Cell Count (U2OS; [1]): 149 | Population Apoptotic (%) (U2OS; [2]): 0% | Population Fragmented Nuclei (%) (U2OS; [2]): 7% | Population Healthy Nuclei (%) (U2OS; [2]): 86% | Population Hoechst High Intensity Objects (%) (U2OS; [2]): 16% | Population Membrane Permeable-Phenotype (%) (U2OS; [2]): 11% | Population Mitochondria Different-Phenotype (%) (U2OS; [2]): 30% | Population Mitotic Cells (%) (U2OS; [2]): 100% | Population Normal (%) (U2OS; [2]): 83% | Population Pyknosed Nuclei (%) (U2OS; [2]): 6% | Population Tubulin-Different-Phenotype (%) (U2OS; [2]): 19% | Total Cell Count (U2OS; [2]): 116 | Population Apoptotic (%) (U2OS; [3]): 33% | Population Fragmented Nuclei (%) (U2OS; [3]): 7% | Population Healthy Nuclei (%) (U2OS; [3]): 84% | Population Hoechst High Intensity Objects (%) (U2OS; [3]): 3% | Population Membrane Permeable-Phenotype (%) (U2OS; [3]): 40% | Population Mitochondria Different-Phenotype (%) (U2OS; [3]): 17% | Population Mitotic Cells (%) (U2OS; [3]): 66% | Population Normal (%) (U2OS; [3]): 96% | Population Pyknosed Nuclei (%) (U2OS; [3]): 7% | Population Tubulin-Different-Phenotype (%) (U2OS; [3]): 16% | Total Cell Count (U2OS; [3]): 198 | Population Apoptotic (%) (U2OS; [4]): 66% | Population Fragmented Nuclei (%) (U2OS; [4]): 10% | Population Healthy Nuclei (%) (U2OS; [4]): 87% | Population Hoechst High Intensity Objects (%) (U2OS; [4]): 15% | Population Membrane Permeable-Phenotype (%) (U2OS; [4]): 24% | Population Mitochondria Different-Phenotype (%) (U2OS; [4]): 26% | Population Mitotic Cells (%) (U2OS; [4]): 33% | Population Normal (%) (U2OS; [4]): 84% | Population Pyknosed Nuclei (%) (U2OS; [4]): 3% | Population Tubulin-Different-Phenotype (%) (U2OS; [4]): 17% | Total Cell Count (U2OS; [4]): 118 | Population Apoptotic (%) (U2OS; [5]): 45% | Population Fragmented Nuclei (%) (U2OS; [5]): 6% | Population Healthy Nuclei (%) (U2OS; [5]): 83% | Population Hoechst High Intensity Objects (%) (U2OS; [5]): 3% | Population Membrane Permeable-Phenotype (%) (U2OS; [5]): 6% | Population Mitotic Cells (%) (U2OS; [5]): 55% | Population Normal (%) (U2OS; [5]): 96% | Population Pyknosed Nuclei (%) (U2OS; [5]): 9% | Population Tubulin-Different-Phenotype (%) (U2OS; [5]): 42% | Total Cell Count (U2OS; [5]): 210 | Population Apoptotic (%) (U2OS; [6]): 42% | Population Fragmented Nuclei (%) (U2OS; [6]): 9% | Population Healthy Nuclei (%) (U2OS; [6]): 85% | Population Hoechst High Intensity Objects (%) (U2OS; [6]): 6% | Population Membrane Permeable-Phenotype (%) (U2OS; [6]): 12% | Population Mitochondria Different-Phenotype (%) (U2OS; [6]): 26% | Population Mitotic Cells (%) (U2OS; [6]): 57% | Population Normal (%) (U2OS; [6]): 93% | Population Pyknosed Nuclei (%) (U2OS; [6]): 5% | Population Tubulin-Different-Phenotype (%) (U2OS; [6]): 34% | Total Cell Count (U2OS; [6]): 143 | Population Apoptotic (%) (U2OS; [7]): 42% | Population Fragmented Nuclei (%) (U2OS; [7]): 6% | Population Healthy Nuclei (%) (U2OS; [7]): 85% | Population Hoechst High Intensity Objects (%) (U2OS; [7]): 4% | Population Membrane Permeable-Phenotype (%) (U2OS; [7]): 28% | Population Mitochondria Different-Phenotype (%) (U2OS; [7]): 14% | Population Mitotic Cells (%) (U2OS; [7]): 57% | Population Normal (%) (U2OS; [7]): 95% | Population Pyknosed Nuclei (%) (U2OS; [7]): 7% | Population Tubulin-Different-Phenotype (%) (U2OS; [7]): 12% | Total Cell Count (U2OS; [7]): 254 | Population Apoptotic (%) (U2OS; [8]): 22% | Population Fragmented Nuclei (%) (U2OS; [8]): 8% | Population Healthy Nuclei (%) (U2OS; [8]): 84% | Population Hoechst High Intensity Objects (%) (U2OS; [8]): 6% | Population Membrane Permeable-Phenotype (%) (U2OS; [8]): 20% | Population Mitochondria Different-Phenotype (%) (U2OS; [8]): 22% | Population Mitotic Cells (%) (U2OS; [8]): 77% | Population Normal (%) (U2OS; [8]): 93% | Population Tubulin-Different-Phenotype (%) (U2OS; [8]): 10% | Total Cell Count (U2OS; [8]): 128 | Growth Rate (Fibroblast; 0 h, replicate number 2, timepoint 0 hours): 0 | Growth Rate (Fibroblast; 6 h, replicate number 1, timepoint 6 hours): 0 | Growth Rate (Fibroblast; 12 h, replicate number 1, timepoint 12 hours): 0 | Growth Rate (Fibroblast; 12 h, replicate number 2, timepoint 12 hours): 1 | Growth Rate (Fibroblast; 18 h, replicate number 1, timepoint 18 hours): 0 | Growth Rate (Fibroblast; 24 h, replicate number 1, timepoint 24 hours): 0
